Results published in PubChem BioAssay AID588570 (Sanford-Burnham Center for Chemical Genomics, 2011).
Activity calls are given as the source filed them.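 Rule for the calls: active = mean IC50 at or below 20 µM in a cell killing test; inactive = the rest.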

tested on: CHO-XBP1 cytotoxicity, ATPlite luminescence, 6 h; test: cytotoxicity in CHO-XBP1 reporter cells, SAR follow-up, cytotoxicity control for UPR apoptotic arm activator project, cell-based, 6 h exposure, ATPlite luminescence (AID 588570)
How it was run: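 Assay system – CHO-XBP1 cell line · Quantity – 1000 cells/well · Medium – F12 plus 10% FBS · Dosing – dose-response series, DMSO ≤1% · Timing – overnight cell attachment, 6 h compound exposure at 37 °C · Technique – ATP-based luminescence with ATPLite 1-Step reagent · Controls – tunicamycin 10 µg/mL vs DMSO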

Row | Compound | IC50
1 | O=C(Nc1ccc(S(=O)(=O)N2CCC(F)CC2)cc1)c1ccc([N+](=O)[O-])o1 | > 80 µM (inactive)
2 | CC1CN(S(=O)(=O)c2ccc(NC(=O)c3ccc([N+](=O)[O-])o3)cc2)CC(C)O1 (stereo not given) | > 80 µM (inactive)
3 | O=C(Nc1nc2c(F)cc(F)cc2s1)c1ccccn1 | 10.7 µM
4 | O=C(Nc1nc2c(F)c(F)ccc2s1)c1ccccn1 | 4.29 µM
5 | O=C(Nc1ccc(S(=O)(=O)N2CCOCC2)cc1)c1ccc([N+](=O)[O-])o1 | > 80 µM (inactive)
6 | O=C(Nc1nc2c(F)cccc2s1)c1ccccn1 | 4.11 µM
7 | CC1CCN(S(=O)(=O)c2ccc(NC(=O)c3ccc([N+](=O)[O-])o3)cc2)CC1 | > 80 µM (inactive)
8 | CC(C)(C)C1CCN(S(=O)(=O)c2ccc(NC(=O)c3ccc([N+](=O)[O-])o3)cc2)CC1 | > 80 µM (inactive)
9 | O=C(Nc1ccc(S(=O)(=O)N2CCOCC2)cc1)c1ccc([N+](=O)[O-])s1 | > 80 µM (inactive)
10 | CC1(C)CCN(S(=O)(=O)c2ccc(NC(=O)c3ccc([N+](=O)[O-])o3)cc2)CC1 | > 80 µM (inactive)
11 | O=C(Nc1nc2ccc(F)cc2s1)c1ccccn1 | 4.78 µM
12 | O=C(Nc1ccc(S(=O)(=O)N2CCC(O)CC2)cc1)c1ccc([N+](=O)[O-])o1 | > 80 µM (inactive)
13 | O=C(Nc1ccc(S(=O)(=O)N2CCCC2)cc1)c1ccc([N+](=O)[O-])o1 | 74.6 µM (inactive)
14 | O=C(Nc1nc2cc(F)cc(F)c2s1)c1ccccn1 | 9.35 µM
15 | O=C(Nc1nc2cc(F)ccc2s1)c1ccccn1 | 2.62 µM
16 | O=C(Nc1ccc(S(=O)(=O)N2CCNCC2)cc1)c1ccc([N+](=O)[O-])o1 | > 80 µM (inactive)
17 | O=C(Nc1ccc(S(=O)(=O)N2CCCCC2)cc1)c1ccc([N+](=O)[O-])o1 | > 80 µM (inactive)
18 | O=C(Nc1ccc(S(=O)(=O)N2CCC(Cl)CC2)cc1)c1ccc([N+](=O)[O-])o1 | > 80 µM (inactive)
19 | O=C(Nc1nc2cccc(F)c2s1)c1ccccn1 | 7.08 µM
20 | O=C(Nc1ccc(S(=O)(=O)C2CCOCC2)cc1)c1ccc([N+](=O)[O-])o1 | > 80 µM (inactive)
21 | O=C(Nc1nc2c(Cl)cc(Cl)cc2s1)c1ccccn1 | > 80 µM (inactive)
22 | O=C(Nc1nc2ccc(F)c(F)c2s1)c1ccccn1 | 14 µM
23 | O=C(Nc1ccc(S(=O)(=O)N2CCC3(CCCCC3)CC2)cc1)c1ccc([N+](=O)[O-])o1 | > 80 µM (inactive)
24 | O=C(Nc1ccc(S(=O)(=O)c2ccccc2)cc1)c1ccc([N+](=O)[O-])o1 | > 80 µM (inactive)
25 | O=C(Nc1nc2ccc(C(F)(F)F)cc2s1)c1ccccn1 | 4.62 µM
26 | Cc1cc(C)c2nc(NC(=O)c3ccccn3)sc2c1 | 15.2 µM
27 | O=C(Nc1ccc(S(=O)(=O)C2CCCCC2)cc1)c1ccc([N+](=O)[O-])o1 | > 80 µM (inactive)
28 | O=C(Nc1nc2cc(F)c(F)cc2s1)c1ccccn1 | 5.1 µM
29 | O=C(Nc1nc2ccc(Cl)cc2s1)c1ccccn1 | 3.81 µM
30 | O=C(Nc1nc2c(F)ccc(F)c2s1)c1ccccn1 | 32.3 µM (inactive)
